Results pooled from the literature.
Target: Fibroblast growth factor receptor 4 (FGFR4, Homo sapiens, UniProt P22455)

SMILES | read-out | mode | method | tested at | measurement | value
CCCCN(CCCC)C(=O)CN1C[C@H](c2cc(OC)c3c(c2)OCO3)[C@@H](C(=O)O)[C@@H]1CC(C)(C)CCC | cell-free assay | – | competition with immobilised ligand | 1 µM | remaining binding | 100%
Cc1ccc(C(=O)NCc2ccsc2)cc1C#Cc1cn(C(C)C)c2ncnc(N)c12 | enzyme activity | inhibitor | – | 1 µM | activity vs control | 99%
Cn1nc(C(=O)NCc2ccc(C(=O)O)cc2)cc1-c1ccc2[nH]ccc2c1 | cell-free assay | – | competition with immobilised ligand | 0.1 µM | remaining binding | 100%
CC/C(=N\NC(=O)NCc1cccc(O)c1)c1ccc(O)c(C)c1O | enzyme activity | inhibitor | – | 0.1 µM | inhibition | 3.3%
Cc1ccc(NC(=O)c2ccc(C)c(C(F)(F)F)c2)cc1C#Cc1nn(C2CCC(O)CC2)c2ncnc(N)c12 (centres unmarked) | cell-free assay | – | – | 10 µM | remaining signal | 33%
N#CCCc1ccc2c(c1)-c1[nH]c3ccc([N+](=O)[O-])cc3c1CC(=O)N2 | cell-free assay | – | – | 0.5 µM | remaining signal | 89.1%
CN(C)C(=O)Cn1cc(-c2nc(C3(c4ccc(-c5cnc(N)nc5)cc4)CC3)no2)cn1 | cell-free assay | – | competition with immobilised ligand | 1 µM | remaining binding | 100%
Cc1sc(C(=O)NC2COC2)cc1-n1cc(NC(=O)Nc2c(F)cccc2Cl)cn1 | enzyme activity | inhibitor | – | 10 µM | remaining activity | 96.8%
COc1cc2ncnc(Nc3ccc(Oc4ccccc4)cc3C)c2cc1OC | enzyme activity | inhibitor | – | 1 µM | inhibition | -3%
O=C1NC(=O)c2cc(Nc3ccc(F)cc3)c(Nc3ccc(F)cc3)cc21 | cell-free assay | – | – | 0.5 µM | remaining signal | 95.5%
CNC(=O)c1cc(Oc2ccc(NC(=O)Nc3ccc(Cl)c(C(F)(F)F)c3)cc2)ccn1 | enzyme activity | inhibitor | – | 0.3 µM | inhibition | 2%
CC(C)(C)c1nc2c(s1)c1nc(N)ncc1c1ccc(NS(=O)(=O)c3c(F)cccc3F)c(F)c12 | enzyme activity | inhibitor | radiometric | 1 µM | remaining activity | 104%
O=C(Nc1cnn(-c2csc(C(=O)NC3COC3)c2)c1)Nc1c(F)cccc1Cl | enzyme activity | inhibitor | – | 5 µM | remaining activity | 99.6%
COc1ccc(COc2ccc(Cc3cnc(N)nc3N)cc2OC)cc1 | cell-free assay | – | – | 0.5 µM | remaining signal | 99.7%
Cc1cnc(NC2CCOCC2)nc1-n1cnc(C(=O)NC(CN)c2cc(F)cc(Cl)c2)c1 (centres unmarked) | enzyme activity | inhibitor | radiometric | 1 µM | remaining activity | 105%
Cc1cc(-n2nc(Cc3cc(F)cc(C(F)(F)F)c3)nc2C)ccc1C(N)=O | cell-free assay | – | competition with immobilised ligand | 1 µM | remaining binding | 100%
COc1cc(Cl)c(C(=O)N[C@@H](CN[C@H]2CC[C@@H](N)CC2)Cc2ccc(C#N)cc2)cc1-c1ccc(CN[C@H](C)c2ccc(C)cc2)o1 | enzyme activity | inhibitor | – | 1 µM | remaining activity | 96%
CS(=O)(=O)N1CCCC(NC(=O)[C@H](CCC2CCCCC2)NC(=O)c2ccc(CNC(=O)c3cnc4ccccn34)cc2)C1 (some centres unmarked) | cell-free assay | – | competition with immobilised ligand | 0.1 µM | remaining binding | 100%
Cc1ccc(C(=O)Nc2ccc(CN3CCN(C)CC3)c(C(F)(F)F)c2)cc1C#Cc1cnc2cccnn12 | cell-free assay | – | – | 23.5 nM | remaining signal | 49%
O=C(Nc1cccnn1)N1CCC(=Cc2cccc(Oc3ccc(C(F)(F)F)cn3)c2)CC1 | cell-free assay | – | competition with immobilised ligand | 1 µM | remaining binding | 100%
CCN(CC)CCNC(=O)c1c(C)[nH]c(/C=C2\C(=O)Nc3ccc(F)cc32)c1C | enzyme activity | inhibitor | – | 10 µM | inhibition | 30%
Cn1cc(Cl)c2c(Oc3c(F)cc(Nc4cc(Cl)nc(N)n4)cc3F)ccnc21 | cell-free assay | – | competition with immobilised ligand | 0.1 µM | remaining binding | 86%
CC(C)(O)[C@H]1CC[C@H](Nc2ccc3ncc(-c4cccc(C(F)(F)F)c4)n3n2)CC1 | enzyme activity | inhibitor | – | 1 µM | remaining activity | 108%
